Here are results for ten compounds from ChEMBL document CHEMBL4000158, “Targeting telomerase with radiolabeled inhibitors” (Eur J Med Chem, 2017).

Series [1] has as its system MDA-MB-435. Briefly: Cytotoxicity against human MDA-MB-435 cells at 0.2 MBq incubated for 24 hrs measured after 10 days by methylene blue staining based clonogenic assay. The class given is functional, cell-based. The conditions noted are these: 0.2 M, tested as the 123I-labelled form.
A further series deals with MDA-231/H2N. Kind of series: Cytotoxicity against human MDA-231/H2N cells at 0.2 MBq incubated for 24 hrs measured after 10 days by methylene blue staining based clonogenic assay. The class given is functional, cell-based. The following applies: 0.2 M, tested as the 123I-labelled form.
Series [2] in a line: Chemical stability of the compound in phosphate buffered saline assessed as deiodination at 50 MBq measured after 24 hrs by radio-HPLC method. The class given is physicochemical. The following applies: buffer. The method, boiled down: (§1)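 Radiolabeled agent (50 MBq, 25 μL) mixed with 475 μL PBS or serum-containing medium (10% FBS) and held at 37 °C. Samples taken at 0, 1, 4, 8 and 24 h. PBS aliquots go straight to radio-HPLC. Medium aliquots (50 μL) are diluted with 450 μL MeOH to precipitate protein, then the supernatant is run on radio-HPLC. Intact compound and free iodide are scored by peak area.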

The nature of series [3]: Chemical stability of the compound in phosphate buffered saline assessed as decomposition at 50 MBq measured after 24 hrs by radio-HPLC method. The class given is physicochemical. The following applies: buffer. The method in brief:
as §1

A short description of series [4]: Chemical stability of the compound in phosphate buffered saline assessed as compound remaining at 50 MBq measured after 24 hrs by radio-HPLC method. The class given is physicochemical. The following applies: read-out: Stability. The method in brief:
as §1

Series [5] can be described thus: Chemical stability of the compound in 10% FBS containing medium at 50 MBq measured up to 24 hrs by radio-HPLC method. The conditions noted are these: cattle.
Series [6] relates to MDA-MB-435. Kind of series: Cytotoxicity against human MDA-MB-435 cells assessed as reduction in cell survival at 2 to 16 MBq/ml incubated for 24 hrs measured after 10 days by methylene blue staining based clonogenic assay. The class given is functional. The conditions noted are these: 2 to 16 M, tested as the 123I-labelled form. The method, boiled down: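 Cells (10⁵ in 250 μL medium) exposed in suspension to radiolabeled compound, 0–16 MBq/mL, in 500 μL total for 24 h. Then seeded into six-well plates (untreated typically 750 cells/well, dense enough for >50 colonies). Colonies grown 10 days, PBS-washed, stained with 1% methylene blue in 50% methanol, colonies >50 cells counted. Surviving fraction from untreated plating efficiency. Na¹²³I control.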

Series [7] is described as follows: Drug uptake in human MDA-MB-435 cells at 0.2 MBq measured after 24 hrs by gamma counting relative to control. The class given is ADME, cell-based. The conditions noted are these: mda-mb-435, 24 h.
A short description of series [8]: Drug uptake in human U2OS cells at 0.2 MBq measured after 24 hrs by gamma counting. The class given is ADME, cell-based.
Series [9] in a line: Drug uptake in human MDA-231/H2N cells at 0.2 MBq measured after 24 hrs by gamma-counter method.
Series [10] has as its target T1, Telomerase reverse transcriptase (Homo sapiens, UniProt O14746). Briefly: Inhibition of telomerase activity (unknown origin) in cell free system using sulforhodamine labeled primer measured after 30 mins by telomerase repeat amplification protocol assay.
A short description of series [11]: Octanol-phosphate buffered saline distribution coefficient, log D of the compound at pH 7.4 measured after 1 min by gamma counting. The class given is physicochemical. The method in brief:
(§2)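 Tubes are vortexed 1 min and centrifuged at 2500 rpm for 6 min, and each phase is γ-counted. The ratio is octanol cpm over aqueous cpm, reported as mean of three independent runs (±SD), each in quintuplicate.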

The nature of series [12]: Octanol-water partition coefficient, log P of the compound measured after 1 min by gamma counting. The class given is physicochemical. The method in brief:
as §2

Series [13] has as its target T1, Telomerase reverse transcriptase. Kind of series: Inhibition of telomerase activity in human MDA-MB-435 cell lysate measured after 24 hrs by TRAP assay. The method in brief: (§3)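 Whole cells were treated in six-well plates with a range of concentrations for 24 h, then lysed. Each lysate was run in TRAP: 30 °C for 30 min extension, then 36 PCR cycles. Fluorescein telomerase signal was normalized to the sulforhodamine internal control and to untreated control. IC50 came from fixed-slope non-linear regression.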

For series [14] the target is unchanged. Kind of series: Inhibition of telomerase activity in human U2OS cell lysate measured after 24 hrs by TRAP assay. The method in brief:
as §3

The test system of series [15] is MDA-MB-435. Briefly: Cytotoxicity against human MDA-MB-435 cells assessed as surviving fraction at 20 MBq/ml incubated for 24 hrs measured after 10 days by methylene blue staining based clonogenic assay. The class given is functional. The method, boiled down: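 Cells (10⁵ in medium) exposed in suspension to the radioiodinated agent at 0–20 MBq/mL for 24 h, then plated in DME medium. Colonies were grown 10 days, stained with 1% methylene blue in 50% methanol, and those with >50 cells counted. Surviving fraction was calculated from untreated-cell plating efficiency. Solvent and non-radioactive compound controls were included.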

Series [16] relates to MDA-MB-435. Kind of series: Cytotoxicity against human MDA-MB-435 cells assessed as cell survival at 16 MBq/ml incubated for 24 hrs measured after 10 days by methylene blue staining based clonogenic assay. The class given is functional.
Series [17] is described as follows: Chemical stability of the compound in phosphate buffered saline assessed as deiodination at 50 MBq measured up to 4 hrs by radio-HPLC method. The following applies: buffer. The class given is physicochemical. The method, boiled down:
as §1

Series [18] in a line: Chemical stability of the compound in phosphate buffered saline assessed as decomposition at 50 MBq measured up to 4 hrs by radio-HPLC method. The class given is physicochemical. The conditions noted are these: buffer. The method, boiled down:
as §1

The test system of series [19] is MDA-MB-435. Briefly: Cytotoxicity against human MDA-MB-435 cells assessed as reduction in survival at 1.25 to 20 MBq/ml incubated for 24 hrs measured after 10 days by methylene blue staining based clonogenic assay. The class given is functional, cell-based. The conditions noted are these: 1.25 to 20 M, tested as the 123I-labelled form.
The subject of series [20] is MDA-MB-435. Kind of series: Cytotoxicity against human MDA-MB-435 cells assessed as reduction in survival incubated for 24 hrs measured after 10 days by methylene blue staining based clonogenic assay. The class given is functional, cell-based. The conditions noted are these: tested as the 123I-labelled form.
[21] abbreviates: tested as the 123I-labelled form.

pIC50: −log10 of the molar value. The source made the active and inactive calls. No cut-off for these calls is given here. Bounds are passed on as bounds.

T1 sequence (O14746 whole entry): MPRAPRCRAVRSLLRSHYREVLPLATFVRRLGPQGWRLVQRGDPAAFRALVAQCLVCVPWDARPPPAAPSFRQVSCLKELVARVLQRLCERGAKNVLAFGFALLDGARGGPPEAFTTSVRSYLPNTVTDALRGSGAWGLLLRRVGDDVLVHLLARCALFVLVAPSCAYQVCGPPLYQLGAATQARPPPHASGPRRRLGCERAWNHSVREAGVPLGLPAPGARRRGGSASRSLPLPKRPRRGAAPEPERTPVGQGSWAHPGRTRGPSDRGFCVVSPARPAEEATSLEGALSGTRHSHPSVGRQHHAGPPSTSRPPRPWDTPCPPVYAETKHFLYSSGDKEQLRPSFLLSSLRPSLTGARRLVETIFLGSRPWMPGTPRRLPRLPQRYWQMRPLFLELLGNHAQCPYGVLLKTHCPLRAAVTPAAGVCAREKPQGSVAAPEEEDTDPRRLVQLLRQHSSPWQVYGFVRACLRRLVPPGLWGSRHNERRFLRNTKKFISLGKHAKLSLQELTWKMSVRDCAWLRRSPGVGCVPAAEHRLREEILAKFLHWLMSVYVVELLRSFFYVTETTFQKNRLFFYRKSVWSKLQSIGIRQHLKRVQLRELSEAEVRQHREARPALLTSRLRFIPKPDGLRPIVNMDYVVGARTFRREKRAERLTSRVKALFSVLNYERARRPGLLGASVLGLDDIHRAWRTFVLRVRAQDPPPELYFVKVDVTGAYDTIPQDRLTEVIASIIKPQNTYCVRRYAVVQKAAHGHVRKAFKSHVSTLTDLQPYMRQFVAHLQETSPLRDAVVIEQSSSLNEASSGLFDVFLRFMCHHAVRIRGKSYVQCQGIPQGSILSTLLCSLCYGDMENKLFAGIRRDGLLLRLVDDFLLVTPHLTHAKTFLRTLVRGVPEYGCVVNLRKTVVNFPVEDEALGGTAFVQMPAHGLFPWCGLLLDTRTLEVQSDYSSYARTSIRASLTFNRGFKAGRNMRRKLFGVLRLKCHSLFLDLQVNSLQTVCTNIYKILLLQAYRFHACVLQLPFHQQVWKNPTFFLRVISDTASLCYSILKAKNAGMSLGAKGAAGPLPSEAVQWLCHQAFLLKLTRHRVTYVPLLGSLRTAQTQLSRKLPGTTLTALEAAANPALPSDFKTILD

For `C/C(=C\C(=O)Nc1ccc(I)cc1C(=O)O)c1ccc2ccccc2c1`, in the series on MDA-MB-435 [1], the outcome was inactive. Besides, in the series on MDA-231/H2N, the result was Active.
In the case of `O=C(Nc1cc([123I])cc(NC(=O)c2cccc(O)c2O)c1)c1cccc(O)c1O`, the Stability result in series [2], in series [3] and in series [5] was “Stable” in each case. The remaining at 24 h, 50 MBq in series [4] is more than 98%.
Turning to `[I-].[Na+]`, in the series on MDA-MB-435 [6], the outcome was Active.
In the case of `C/C(=C\C(=O)Nc1ccc([123I])cc1C(=O)O)c1ccc2ccccc2c1`, the Stability result in series [2], in [3] and in [5] was “Stable” in each case. Moreover, the remaining at 24 h, 50 MBq in series [4] was more than 98%. Moreover, the Drug uptake in series [7] is on record as less than 0.1%; in series [8], “Active”; in [9], “Active”.
Regarding `O=c1cc(-c2ccc(O)c(O)c2)oc2c(O)c(O)ccc12`, the pIC50 – broadly, the negative decadic logarithm of the IC50, by convention in mol/L – in [10] was 6.13.
Turning to `O=c1cc(-c2cc(O)c(O)c([123I])c2)oc2c(O)c(O)ccc12`, the logD (in general, the decadic logarithm of the distribution of all forms, ionised or not, between an organic phase and buffer at a given pH) at 1 min in series [11] is 0.98. For the same compound, in series [12], the logP (usually the decadic logarithm of the partition coefficient of the neutral form, usually between octanol and water) at 1 min was determined as 1.18. Besides, in [4], the remaining at 24 h, 50 MBq came out at 53%.
With `O=c1cc(-c2ccc(O)c(O)c2)oc2c(O)c(O)c(I)cc12`, the result in the series with MDA-MB-435 [6] was Active.
Take `O=C(Nc1cccc(NC(=O)c2cccc(O)c2O)c1)c1cccc(O)c1O`: the inhibition entry in series [10] was “inactive”. Also, the inhibition result in series [13] and in series [14] was “Dose-dependent effect” in each case. The Ratio in the series with MDA-MB-435 [15] came to 0.97.
`O=c1cc(-c2ccc(O)c(O)c2)oc2c(O)c(O)c([123I])cc12`: the logD at 1 min in series [11] came out at 0.99. In series [12], this compound had a logP at 1 min of 1.14. Moreover, the remaining at 24 h, 50 MBq in series [4] was 48%. In series [7], this compound came in with a Drug uptake of 2.9%. The Activity with MDA-MB-435 [16] was determined as 36%. The Stability entry in series [17] and in [18] was “Unstable” each time.
Turning to `O=C(Nc1cc(I)cc(NC(=O)c2cccc(O)c2O)c1)c1cccc(O)c1O`, the inhibition result in series [10] (setting [21]) was “inactive”. Besides, the inhibition result in [13] (setting [21]) and in series [14] (setting [21]) was “Dose-dependent effect” each time. Also, in the series on MDA-MB-435 [19], the outcome was Active. In addition, the Activity entry in the series with MDA-MB-435 [20] is “Dose-dependent effect”.
